# Data reported in ChEMBL document CHEMBL4376875, “Synthesis and Biological Evaluation of B-Cell Lymphoma 6 Inhibitors of N-Phenyl-4-pyrimidinamine Derivatives Bearing Potent Activities against Tumor Growth” (J Med Chem, 2020).
# Active and inactive are the calls of the source. No cut-off for these calls is given here.
# What was measured:
# Mus musculus [1] = test: Upregulation of CXCR4 mRNA expression in SCID mouse xenografted with human SUDHL4 cells at 5 to 10 mg/kg, iv administered 3 days once for 15 days by qPCR analysis; type: functional, organism-based
# Procedure, shortened: (§1)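 Male SCID mice, 6 weeks old, received 1 × 10⁷ SUDHL4 cells s.c. At about 100 mm³, mice were randomized (n = 7) to vehicle (20% 2-hydroxypropyl-β-cyclodextrin) or 5 or 10 mg/kg every 3 days i.v. for 15 days. Body weight and caliper volume (L × W² × 0.52) were recorded every 3 days. At sacrifice, tissues were fixed in 4% paraformaldehyde and paraffin-embedded for H&E or Ki67 IHC. Tumor mRNA was assayed by qPCR.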
# SUD4 [2] = test: Induction of apoptosis in human SUDHL4 cells assessed as late apoptotic cells at 1.25 uM incubated for 48 hrs by annexin V-FITC and propidium iodide staining based flow cytometry analysis (reference value: 1.39%); type: functional
# SUD4 [3] = test: Induction of apoptosis in human SUDHL4 cells assessed as early apoptotic cells at 1.25 uM incubated for 48 hrs by annexin V-FITC and propidium iodide staining based flow cytometry analysis (reference value: 2.62%); type: functional
# Toledo [4] = test: Effect on ATR mRNA expression in BCL6-negative human Toledo cells at 1.25 to 5 uM incubated for 24 hrs by RT-PCR analysis; type: functional, cell-based
# Procedure, shortened: (§2)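 Toledo cells (BCL6-independent) were exposed to 1.25, 2.50 or 5.00 μM for 24 h, then mRNA was collected. Target-gene transcripts were quantified by real-time quantitative PCR against vehicle control.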
# SUD4 [5] = test: Antitumor activity against human SUDHL4 cells xenografted in SCID mouse assessed as reduction in Ki67 expression in tumor at 5 mg/kg, iv administered 3 days once for 15 days by Ki67-staining based immunohistochemistry; type: functional, organism-based; procedure, shortened: as §1
# [6] = Toxicity in SCID mouse xenografted with human SUDHL4 cells assessed as adverse effect on spleen morphology at 5 to 10 mg/kg, iv administered 3 days once for 15 days by H and E staining analysis; type: organism-based; conditions: in vivo; procedure, shortened: as §1
# SUD4 [7] = test: Antitumor activity against human SUDHL4 cells xenografted in SCID mouse assessed as reduction in tumor volume at 5 mg/kg, iv administered 3 days once for 15 days and measured every 3 days by caliper analysis; type: functional, organism-based; procedure, shortened: as §1
# Mus musculus [8] = organism: Mus musculus; conditions: C57BL/6, 10 mg/kg
# Toledo [9] = test: Effect on CDKN1A mRNA expression in BCL6-negative human Toledo cells at 1.25 to 5 uM incubated for 24 hrs by RT-PCR analysis; type: functional, cell-based; procedure, shortened: as §2
# [10] = Metabolic stability in human liver microsomes assessed as half life; type: ADME, Microsome
# Procedure, shortened: (§3)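 Incubation with human liver microsomes. Intrinsic clearance was scaled to liver using 45 mg microsomal protein per g liver and 20 g liver per kg body weight. Half-life was also determined.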
# [11] = Metabolic stability in human liver microsomes assessed as compound remaining measured after 60 mins; type: ADME, Microsome; conditions: read-out: Stability
# [12] = Toxicity in SCID mouse xenografted with human SUDHL4 cells assessed as adverse effect on heart morphology at 5 to 10 mg/kg, iv administered 3 days once for 15 days by H and E staining analysis; type: organism-based; conditions: in vivo; procedure, shortened: as §1
# DOHH-2 = test: Antiproliferative activity against human DOHH2 cells assessed as reduction in cell viability incubated for 72 hrs by CCK8 assay; conditions: DOHH-2, 72 h
# [13] = Toxicity in SCID mouse xenografted with human SUDHL4 cells assessed as adverse effect on lungs morphology at 5 to 10 mg/kg, iv administered 3 days once for 15 days by H and E staining analysis; type: organism-based; conditions: in vivo; procedure, shortened: as §1
# OCI-Ly7 = test: Antiproliferative activity against human OCI-LY7 cells assessed as reduction in cell viability incubated for 72 hrs by CCK8 assay; conditions: OCI-Ly7, 72 h
# Farage = conditions: Homo sapiens, 0.25 to 2 uM
# SUD4 [14] = test: Induction of apoptosis in human SUDHL4 cells assessed as late apoptotic cells at 2.5 uM incubated for 48 hrs by annexin V-FITC and propidium iodide staining based flow cytometry analysis (reference value: 1.39%); type: functional
# Toledo [15] = test: Effect on CD80 mRNA expression in BCL6-negative human Toledo cells at 1.25 to 5 uM incubated for 24 hrs by RT-PCR analysis; type: functional, cell-based; procedure, shortened: as §2
# [16] = Protein binding in human plasma; type: ADME, cell-free; conditions: read-out: PPB (converted)
# Procedure, shortened: (§4)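 Human plasma protein binding was measured by a contract laboratory.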
# SUD4 [17] = test: Antiproliferative activity against human SUDHL4 cells assessed as living cells and S phase cells at 0.625 uM incubated for 48 hrs by Edu based flow cytometry analysis (reference value: 48.3%)
# [18] = Cytotoxicity against HAF cells assessed as reduction in cell viability incubated for 72 hrs by CCK8 assay; conditions: Homo sapiens
# [19] = Toxicity in SCID mouse xenografted with human SUDHL4 cells assessed as reduction in body weight at 5 to 10 mg/kg, iv administered 3 days once for 15 days and measured every 3 days; type: organism-based; conditions: in vivo; procedure, shortened: as §1
# Toledo [20] = test: Effect on CXCR4 mRNA expression in BCL6-negative human Toledo cells at 1.25 to 5 uM incubated for 24 hrs by RT-PCR analysis; type: functional, cell-based; procedure, shortened: as §2
# SUD4 [21] = test: Antiproliferative activity against human SUDHL4 cells assessed as living cells and S phase cells at 1.25 uM incubated for 48 hrs by Edu based flow cytometry analysis (reference value: 48.3%)
# Mus musculus [22] = test: In vivo inhibition of GC formation in NP-CGG immunized C57BL/6 mouse assessed as proportion of Tfh cells (CXCR5+PD1+CD4+) at 10 mg/kg, iv administered 3 days once for 12 days starting from 2 days after NP-CGG addition by flow cytometry analysis (reference value: 2.25%); type: functional; parameters: scale not given: the % may be the effect or the level left
# SUD4 [23] = test: Antitumor activity against human SUDHL4 cells xenografted in SCID mouse assessed as reduction in tumor growth at 5 mg/kg, iv administered 3 days once for 15 days and measured every 3 days; type: functional, organism-based; procedure, shortened: as §1
# Toledo [24] = test: Antiproliferative activity against BCL6-negative human Toledo cells assessed as reduction in cell viability incubated for 72 hrs by CCK8 assay
# [25] = Metabolic stability in human liver microsomes assessed as intrinsic clearance per mg of protein; type: ADME, Microsome; conditions: read-out: CLH; procedure, shortened: as §3
# Mus musculus [26] = test: Upregulation of ATR mRNA expression in SCID mouse xenografted with human SUDHL4 cells at 5 to 10 mg/kg, iv administered 3 days once for 15 days by qPCR analysis; type: functional, organism-based; procedure, shortened: as §1
# NCM460 = test: Cytotoxicity against human NCM460 cells assessed as reduction in cell viability incubated for 72 hrs by CCK8 assay; conditions: NCM460, 72 h
# Toledo [27] = test: Effect on p53 mRNA expression in BCL6-negative human Toledo cells at 1.25 to 5 uM incubated for 24 hrs by RT-PCR analysis; type: functional, cell-based; procedure, shortened: as §2
# [28] = Protein binding in human plasma assessed as unbound fraction; type: ADME, cell-free; procedure, shortened: as §4
# Mus musculus [29] = organism: Mus musculus; conditions: C57BL/6, 10 mg/kg; remark: listed apart in the source
# L02 = test: Cytotoxicity against human LO2 cells assessed as reduction in cell viability incubated for 72 hrs by CCK8 assay; conditions: L02, 72 h
smiles,measurement,setting,value
COc1cc(Nc2nc(N3C[C@@H](C)N[C@@H](C)C3)ncc2F)ccc1NC(=O)c1ccc(C2=CCCC2)s1,Activity,Mus musculus [1],Active
same,Activity,SUD4 [2],12.5%
same,Activity,SUD4 [3],3.57%
same,Activity,Toledo [4],inactive
same,Activity,SUD4 [5],Active
same,Activity,[6],Non-Toxic
same,Activity,SUD4 [7],Active
same,inhibition,Mus musculus [8],Active
same,Activity,Toledo [9],inactive
same,half-life,[10],> 60 min
same,remaining at 1 h,[11],102%
same,Activity,[12],Non-Toxic
same,IC50,DOHH-2,1210 nM
same,Activity,[13],Non-Toxic
same,IC50,OCI-Ly7,1620 nM
same,inhibition,Farage,inactive
same,Activity,SUD4 [14],67.3%
same,Activity,Toledo [15],inactive
same,fraction unbound,[16],0.076
same,Activity,SUD4 [17],27.3%
same,IC50,[18],26.4 µM
same,Activity,[19],Non-Toxic
same,Activity,Toledo [20],inactive
same,Activity,SUD4 [21],12.5%
same,Activity,Mus musculus [22],0.99%
same,Activity,SUD4 [23],Active
same,IC50,Toledo [24],3.25 µM
same,microsomal CLint,[25],< 9.6 µL/min/mg
same,Activity,Mus musculus [26],Active
same,IC50,NCM460,32.4 µM
same,Activity,Toledo [27],inactive
same,fraction unbound,[28],0.076
same,inhibition,Mus musculus [29],Active
same,IC50,L02,13.1 µM
